Only some compounds are listed: those with a hit (about 3.4% of all), similar ones and a draw of the others.
TAAR1 ag: human TAAR1 agonism; CHO RD-HGA16 TAAR1, Fluo-8 calcium fluorescence; vehicle wells 0%, saturating PEA agonist 100%; activation, % at 3 µM; actives 0.99% (n = 360,000); AID 624467;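 active = activation above the mean activation of all test compounds in the run plus 3 SD, cut at about 38% in these data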
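Assay system: CHO-derived RD-HGA16 cells with stable Gα16 and human TAAR1; timing: 17-24 h seeding, 75 min 37 °C dye, 30 min RT; read-out: % activation from peak over basal fluorescence ratio, DMSO-to-PEA scaled; measured by: kinetic Fluo-8 calcium fluorescence; benchmarks: low control DMSO, high control PEA (EC100); doses: 3 µM single concentration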
GPR7 antag: human neuropeptides B/W receptor 1 antagonism; GPR7-expressing cells, fluorescence antagonist assay; AID 1861; actives 1.1% (n = 290,000); P48145; inhibition, % at 4.4 µM; in the data active = inhibition above about 16%, passing the limit was not always enough;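 note: cells stimulated with the agonist NPW; 0% = agonist with vehicle and 100% = vehicle without agonist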
LANA-H2B inh: blocks KSHV LANA binding to histone H2A/H2B | actives 0.6% (n = 320,000) | Q9QR71 | cell-free LANA-H2A/H2B peptide, fluorescence polarization | inhibition, % (test concentration not listed); in the data active = inhibition mostly above about 10%, no sharp cut-off; inactive = mostly below about 6.7%
TRPML3 ag: agonists of human TRPML3 channel; Q8TDD5; HEK293 TRPML3-YFP, Fluo-8 calcium fluorescence; 100% = the carbachol control signal; activation, % at 3 µM; actives 0.29% (n = 220,000);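 active = activation above its plate's cutoff, the mean activation of the plate's test wells plus 3 SD, cut at about 12% in these data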;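 note: 0% = DMSO only wells and 100% = carbachol wells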
Target sequence (Q8TDD5 whole entry, looked up): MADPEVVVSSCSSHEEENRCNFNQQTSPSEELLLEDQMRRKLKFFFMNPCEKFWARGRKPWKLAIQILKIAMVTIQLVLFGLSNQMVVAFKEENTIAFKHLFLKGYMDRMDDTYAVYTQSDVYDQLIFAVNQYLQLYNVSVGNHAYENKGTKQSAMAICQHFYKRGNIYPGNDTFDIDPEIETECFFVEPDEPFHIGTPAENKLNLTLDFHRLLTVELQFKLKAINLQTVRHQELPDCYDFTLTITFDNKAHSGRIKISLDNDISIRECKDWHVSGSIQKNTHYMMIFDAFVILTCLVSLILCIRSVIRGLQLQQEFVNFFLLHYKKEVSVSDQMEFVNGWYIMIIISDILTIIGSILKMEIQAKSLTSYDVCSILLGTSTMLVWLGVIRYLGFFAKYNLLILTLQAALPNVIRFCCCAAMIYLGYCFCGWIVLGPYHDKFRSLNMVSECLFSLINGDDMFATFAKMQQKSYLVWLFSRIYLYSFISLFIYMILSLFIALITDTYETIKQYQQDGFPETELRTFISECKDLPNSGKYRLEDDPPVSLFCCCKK
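Material: TRPML3-YFP stable HEK293 cells | Dosing: One concentration, 3 µM nominal, 0.3% DMSO | Timing: 125 s total fluorescence read per well | Technique: Fluo-8 calcium dye fluorescence, ex 470-495, em 515-575 nm | Measure: Percent activation from peak-to-basal fluorescence ratio, scaled between DMSO and carbachol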
TAAR1 antag: human TAAR1 antagonism. AID 624466. actives 1.5% (n = 360,000). CHO RD-HGA16 TAAR1, Fluo-8 calcium fluorescence, antagonist. inhibition, % at 3 µM;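 active = inhibition above a per-plate cutoff, the mean inhibition of test compounds on that plate plus 3 SD, cut at about 49% in these data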;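 note: 0% = DMSO plus EC80 beta-PEA response and 100% = DMSO alone without agonist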
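Test system – hTAAR1-expressing CHO RD-HGA16 cells, Gα16-coupled · Also added – β-PEA at EC80 concentration, post-compound challenge · Compound – 3 µM, single point · Incubation – dye loading 75 min at 37 °C, then 30 min room temperature · Measured by – Fluo-8 intracellular calcium dye fluorescence, real-time kinetic reads · Benchmarks – vehicle and agonist controls · Replicates – singlicate, one well per test compound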
zfTRPN1 agonist: agonists of zebrafish TRPN1 channel. HEK293 zebrafish TRPN1-YFP, Fluo-8 calcium fluorescence; 100% = response to 87 µM carbachol. activation, % at 3 µM. actives 0.18% (n = 220,000);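 active = activation above its plate's cutoff, the mean activation of test wells on that plate plus 3 SD, cut at about 19% in these data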;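 note: 0% = DMSO alone and 100% = 87 µM carbachol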
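Material: zebrafish TRPN1-YFP in HEK293 cells; Doses: single test compound dose, 3 µM nominal, 0.3% DMSO; Timing: dye loading 1 h at 37 °C, then 30 min room temperature; Technique: intracellular calcium fluorescence with Fluo-8; Benchmarks: high carbachol 87 µM, low DMSO alone.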
GPR7 antag cf: confirmation of human GPR7 antagonists; shares compounds with GPR7 antag; actives 52% (n = 2,400); inhibition, % at 4.4 µM; GPR7-expressing cells, calcium fluorescence antagonist mode; in the data active = inhibition above about 24%;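 note: stimulated with the GPR7 agonist NPW; 0% = agonist plus vehicle and 100% = vehicle alone without agonist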
MCHR1 antag: antagonizes human MCHR1, a GPR7 antagonist counter-screen; AID 2148; actives 62% (n = 2,400); MCHR1-expressing cells, fluorescence antagonist assay; shares compounds with GPR7 antag; inhibition, % at 4.4 µM; in the data active = inhibition above about 22%;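 note: 0% = vehicle with agonist and 100% = vehicle without agonist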
The depositor's hits bear a star; nt = not tested or not shown.

SMILES	TAAR1 ag	GPR7 antag	LANA-H2B inh	TRPML3 ag	TAAR1 antag	zfTRPN1 agonist	GPR7 antag cf	MCHR1 antag
Cc1ccc(NC2SC(=O)N(Cc3cccc(C(=O)O)c3)C2=O)cc1 (stereo not given)	4.2	29.2*	-1.7	1.1	-7.6	1.0	4.5	-4.4
CC(=O)C1=C(C)N(Cc2ccc(Br)cc2)C(=S)NC1c1cccc(F)c1 (stereo not given)	-0.5	nt	nt	nt	27.5	nt	nt	nt
COc1cccc(NC(=O)COC(=O)/C=C/c2c(C)nn(-c3ccccc3)c2C)c1	0.4	nt	-3.9	nt	26.6	nt	nt	nt
O=C(Nc1ccc([N+](=O)[O-])cc1)c1ccccc1F	1.1	-11.8	5.3	0.3	-2.0	-0.1	nt	nt
C[C@@H]1CCCCO[C@@H](CN(C)Cc2ccc(C(=O)O)cc2)[C@@H](C)CN([C@H](C)CO)C(=O)c2cc(NS(C)(=O)=O)ccc2O1	1.8	nt	nt	nt	-6.2	nt	nt	nt
O=S(=O)(NC1c2cccc3cccc(c23)C1N1CCNCC1)c1ccc(Cl)cc1 (stereo not given)	2.8	48.8*	-5.4	1.8	8.8	2.0	47.6*	46.8*
CN(C)CCNC(=O)c1cc2c(s1)-c1ccc(Cl)cc1SC2	8.3	69.1*	-5.0	nt	32.9	nt	93.0*	93.5*
O=C(CCN1CCN(c2ccc([N+](=O)[O-])cc2)CC1)c1ccc(Cl)cc1	5.0	41.1*	-4.5	nt	25.9	nt	52.3*	64.8*
CN1CCN(C2=CC3=CC(=C(C#N)C#N)CCC3CC2)CC1 (stereo not given)	nt	58.9*	nt	328.9*	nt	617.2*	76.5*	89.9*
CC(=O)c1ccc(N(CC(=O)NC2CCCCC2)C(=O)CNC(=O)c2cccs2)cc1	6.7	-1.0	1.4	nt	-9.3	nt	nt	nt
CC(NCCC1(Cc2ccccc2Cl)CCOC(C)(C)C1)c1cccs1 (stereo not given)	6.2	27.6*	-1.9	-0.6	-28.2	-2.9	30.9*	19.9
CCCN(CCC)CCN1CCN(C(=O)[C@H](CCc2ccccc2)NC(=O)[C@H]2O[C@@H](n3cnc4c(N)ncnc43)[C@H](O)[C@@H]2O)CC1	2.3	nt	nt	nt	-6.2	nt	nt	nt
Cc1cc(C(=O)Nc2cccc(S(=O)(=O)N3CCCC3)c2)c2ccccc2n1	8.8	nt	nt	nt	5.0	nt	nt	nt
CCC(=O)c1cn(CC(=O)Nc2ccccc2Cl)c2ccccc12	1.9	26.0*	0.5	nt	5.1	nt	11.6	16.3
O=C(Nc1ccc(S(=O)(=O)N2CCCC2)cc1)c1ccc(CN2CCOCC2)cc1	23.5	16.2	0.4	4.3	10.8	11.4	nt	nt
COc1ccc(-c2cscc2N)cc1	0.2	nt	nt	nt	-11.7	nt	nt	nt
COc1ccc(C2C(Oc3ccccc3C)C(=O)N2Cc2ccc(F)cc2)cc1OC (stereo not given)	0.7	27.9*	2.9	1.6	32.0	3.7	15.6	20.0
CSc1ccc2c(c1)N(CCC1CCCCN1C)c1ccccc1S2 (stereo not given)	17.6	42.5*	-6.4	1.5	38.7	2.5	76.4*	83.3*
O=C(Nc1cccnc1)c1ccc(Cl)c(S(=O)(=O)N2CCc3ccccc32)c1	9.8	49.4*	-0.8	4.7	23.9	11.6	62.3*	79.6*
C=C(C)CSc1nnc(-c2cccc(S(=O)(=O)N(C)C)c2)n1-c1cc(OC)ccc1OC	12.4	31.5*	-4.6	-0.8	20.2	-0.9	34.6*	9.1
O=C(NCCc1ccccc1F)C1CCCN1S(=O)(=O)c1ccc2ccccc2c1 (stereo not given)	20.1	22.7*	2.6	-0.6	12.3	0.7	9.8	21.5*
O=C(c1ccccc1)c1c2c(cc3sc4ccccc4[n+]13)-c1cccc3cccc-2c13	7.6	21.3*	0.2	1.9	9.2	4.5	17.8	31.5*
O=C(NC1CCCCC1)C(c1ccccc1)N(Cc1ccco1)C(=O)Cn1cnc2ccccc21 (stereo not given)	12.1	22.4*	nt	-1.4	-11.0	-1.5	17.1	14.1
Cc1ccc(N(CC2CO2)S(=O)(=O)c2ccccc2[N+](=O)[O-])cc1 (stereo not given)	-0.2	-6.3	-0.6	nt	-8.1	nt	nt	nt
CCc1ccccc1NC(=O)CSc1nc2ccccc2nc1N1CCOCC1	2.1	26.4*	-0.6	nt	-18.9	nt	34.2*	31.3*
SMILES	TAAR1 ag	GPR7 antag	LANA-H2B inh	TRPML3 ag	TAAR1 antag	zfTRPN1 agonist	GPR7 antag cf	MCHR1 antag
Cc1cccc2c1NC(=O)C2(c1ccc(O)cc1)c1ccc(O)cc1	9.7	67.0*	-1.6	0.4	2.0	-0.1	78.7*	49.2*
OCCCCNCc1ccc(OCc2ccc(Cl)cc2Cl)cc1	37.8*	38.6*	-8.6	1.3	10.6	1.6	66.5*	58.5*
CCn1cc(C(=O)NCC2CCCO2)c(=O)c2cc(S(=O)(=O)N(C)C)ccc21 (stereo not given)	0.8	-13.2	2.5	0.6	-26.0	0.4	nt	nt
Cc1ccc(N(C(=O)c2snc(C(N)=O)c2N)C(C(=O)NCC2CCCO2)c2ccc3ncccc3c2)cc1 (stereo not given)	22.5	-12.2	nt	nt	42.9	nt	nt	nt
COC(=O)c1ccc(CSc2nnc(Nc3cccc(OC)c3)s2)o1	12.4	46.4*	-1.2	-0.6	15.7	-1.1	0.9	48.3*
CC(=O)N(C)C[C@@H]1Oc2cc(Br)ccc2S(=O)(=O)N([C@H](C)CO)C[C@@H]1C	7.4	nt	nt	nt	-6.6	nt	nt	nt
O=C(c1cnccn1)N(Cc1ccco1)C1(C(=O)NC2CCCCC2)CCCCC1	18.0	31.5*	4.9	0.6	-2.7	-0.5	21.8	14.6
S=C(NCCCN1CCOCC1)N(Cc1ccccc1)Cc1ccccc1	1.9	-1.1	0.5	nt	-7.6	nt	nt	nt
Cc1cccc(CN2[C@@H](C)[C@H](c3ccccc3)Oc3cc(Br)ccc3S2(=O)=O)c1	3.1	nt	nt	nt	-13.8	nt	nt	nt
Cc1ccc(-c2csc3ncnc(N4CCN(C(=O)c5ccccc5)CC4)c23)cc1	11.9	28.8*	-2.2	-0.3	50.1*	5.9	35.8*	53.2*
O=c1[nH]c(=O)n(C(c2ccccc2)c2ccccc2)cc1Br	3.6	-7.8	3.1	-0.9	-24.4	-1.7	nt	nt
CC(C)CCNC(=O)C1CCN(S(=O)(=O)c2ccc3c(c2)CC(C)N3C(=O)C2CC2)CC1 (stereo not given)	-0.2	25.1*	-2.2	nt	5.3	nt	-8.8	17.6
O=S(=O)(c1ccc(C(F)(F)F)cc1)N1CCCc2nc(-c3ccc(Br)cc3)ccc21	-0.1	nt	nt	nt	-26.1	nt	nt	nt
O=C(Cc1ccc(F)cc1)N1CCN(c2ccc([N+](=O)[O-])cc2)CC1	3.6	13.1	1.2	nt	17.6	nt	nt	nt

Source: PubChem BioAssay (several laboratories)
